From ChEMBL document CHEMBL4732082, “Development of novel benzimidazole-derived neddylation inhibitors for suppressing tumor growth invitro and invivo” (Eur J Med Chem, 2021) come the findings set out here.

Test [1] concerns the target T1, NEDD8-activating enzyme E1 regulatory subunit (Homo sapiens) (UniProt Q13564).
T1 sequence (whole entry): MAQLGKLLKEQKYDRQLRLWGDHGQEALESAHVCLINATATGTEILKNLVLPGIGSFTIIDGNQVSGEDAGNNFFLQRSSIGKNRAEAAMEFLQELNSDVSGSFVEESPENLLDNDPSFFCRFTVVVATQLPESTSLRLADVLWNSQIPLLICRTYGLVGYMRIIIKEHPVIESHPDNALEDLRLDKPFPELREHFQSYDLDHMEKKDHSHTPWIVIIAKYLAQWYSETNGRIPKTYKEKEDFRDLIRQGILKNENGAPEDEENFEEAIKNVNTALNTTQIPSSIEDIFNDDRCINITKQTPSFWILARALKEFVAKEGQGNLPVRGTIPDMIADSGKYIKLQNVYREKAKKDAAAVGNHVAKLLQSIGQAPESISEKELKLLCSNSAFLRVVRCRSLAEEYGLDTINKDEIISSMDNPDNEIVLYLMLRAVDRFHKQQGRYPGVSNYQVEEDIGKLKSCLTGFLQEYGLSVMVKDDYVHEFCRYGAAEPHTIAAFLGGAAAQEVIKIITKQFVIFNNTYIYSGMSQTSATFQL
Nature of the test: Inhibition of NAE (unknown origin)-mediated neddylation assessed as suppression of cullin1-Nedd8 adduct formation at 25 uM preincubated for 10 mins followed by ATP addition and measured after 30 mins by immunoblot analysis relative to control. Particulars: time 40.0 min. (In general: In western blotting, separated proteins are transferred to a membrane and probed.)

For test [2], the system named is A549. Put plainly: Antiproliferative activity against human A549 cells assessed as inhibition of cell proliferation at 100 uM incubated for 48 hrs by CCK-8 assay relative to control. Type of test: functional. More on the design: scale not given: the % may be the effect or the level left. The method in brief:
(§1)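 Cells from ATCC, passaged six times, grown in DMEM with 10% FBS and penicillin/streptomycin at 37 °C under 5% CO2. Seeded at 2500 cells/well, cultured overnight, treated 48 h, viability read by CCK-8. Run in triplicate; values are the mean of three experiments.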
A general note: Formazan colour is commonly taken as a measure of viable cells.

Test [3] deals with A549. Nature of the test: Antiproliferative activity against human A549 cells incubated for 48 hrs by CCK-8 assay. Type of test: functional, cell-based. Particulars: A549, 48 h. The method in brief:
as §1

For another test, the system named is NCI-H1299. Nature of the test: Antiproliferative activity against human H1299 cells incubated for 48 hrs by CCK-8 assay. The class given is functional, cell-based. Conditions: NCI-H1299, 48 h. The method in brief: as §1
Test [4] in a line: Cytotoxicity against human […] cells incubated for 48 hrs by CCK-8 assay. Type of test: cell-based. The method in brief: as §1
In another test the test system is BEAS-2B. Put plainly: Cytotoxicity against human BEAS-2B cells incubated for 48 hrs by CCK-8 assay. Type of test: cell-based. The method in brief:
as §1

As to `CCOc1nc2cccc(C(=O)NCCc3ccccc3Cl)c2n1Cc1ccc(-c2ccccc2-c2nnn[nH]2)cc1`, the inhibition (as a rule, the drop in the measured response relative to a control, in per cent) in test [1] turned out to be 57.4%. The Activity in the test on A549 [2] is recorded as 36.6%.
For the molecule `CCOc1nc2cccc(C(=O)Nc3ccc(F)cc3)c2n1Cc1ccc(-c2ccccc2-c2nnn[nH]2)cc1`, the inhibition in test [1] worked out at 45.3%. Also, the Activity with A549 [2] was determined as 66.3%.
For `CCOc1nc2ccccc2n1Cc1ccc(-c2ccccc2-c2nn[nH]n2)cc1`, the inhibition in test [1] was found to be 18.9%. Moreover, in the test on A549 [2], the Activity was 9.5%.
Consider `NS(=O)(=O)OC[C@@H]1C[C@@H](n2ccc3c(N[C@H]4CCc5ccccc54)ncnc32)C[C@@H]1O` [PEVONEDISTAT], for which the inhibition in test [1] stood at 90.5%. Further, the Activity in the test with A549 [2] was determined as 91.4%. Also, the IC50 (in general, the point on the concentration scale where inhibition reaches its midpoint) with A549 [3] was 0.63 µM; with NCI-H1299 it was 0.49 µM; in test [4] it was 4.03 µM; in the test on BEAS-2B it was 1.22 µM.
As for `CCOc1nc2cccc(C(=O)NCCc3ccc(Br)cc3)c2n1Cc1ccc(-c2ccccc2-c2nnn[nH]2)cc1`, the inhibition in test [1] was found to be 66.1%. Moreover, the Activity in the test with A549 [2] was 51.4%.
For the molecule `CCOc1nc2cccc(C(=O)NCCc3ccc(C)cc3)c2n1Cc1ccc(-c2ccccc2-c2nnn[nH]2)cc1`, the inhibition in test [1] came out at 32.1%. In addition, in the test on A549 [2], the Activity turned out to be 15.7%.
On to `CCOc1nc2cccc(C(=O)Nc3ccncc3)c2n1Cc1ccc(-c2ccccc2-c2nnn[nH]2)cc1`, for which the inhibition in test [1] was 39.8%. The Activity in the test with A549 [2] was 39.5%.
For `CCOc1nc2cccc(C(=O)N[C@H]3CC[C@H](C(=O)OC)CC3)c2n1Cc1ccc(-c2ccccc2-c2nnn[nH]2)cc1` the same measures were 28.6% and 9.2%.
Turning to `CCOc1nc2cccc(C(=O)OC(C)OC(=O)OC3CCCCC3)c2n1Cc1ccc(-c2ccccc2-c2nn[nH]n2)cc1` (centres undefined) [CANDESARTAN CILEXETIL], the inhibition in test [1] was 87.8%. Also, the Activity in the test with A549 [2] worked out at 69.2%. Moreover, the IC50 was found to be 65.9 µM with A549 [3], 82.7 µM in test [4] and 79.8 µM in the test on BEAS-2B.
Take `CCOc1nc2cccc(C(=O)NC3CCCC3)c2n1Cc1ccc(-c2ccccc2-c2nnn[nH]2)cc1`: the inhibition in test [1] came to 39.7%. Also, in the test on A549 [2], the Activity stood at 11.9%.
Turning to `CCOc1nc2cccc(C(=O)NCc3ccccc3)c2n1Cc1ccc(-c2ccccc2-c2nnn[nH]2)cc1`, the inhibition in test [1] was 48.9%. The Activity in the test on A549 [2] was determined as 54.5%.
For the molecule `CCOc1nc2cccc(C(=O)NOCc3ccccc3)c2n1Cc1ccc(-c2ccccc2-c2nnn[nH]2)cc1`, the inhibition in test [1] amounted to 39.8%. In the test on A549 [2], the Activity came to 24.3%.
On to `CCOc1nc2cccc(C(=O)OC(C)OC(=O)OC3CCCCC3)c2n1Cc1ccc(-c2ccccc2)cc1` (centres undefined), for which the inhibition in test [1] came out at 29.5%. In the test on A549 [2], the Activity is recorded as 34.2%.
On to `CCOc1nc2cccc(C(=O)NC3CC3)c2n1Cc1ccc(-c2ccccc2-c2nnn[nH]2)cc1`, for which the inhibition in test [1] is 30.9%. Further, the Activity in the test on A549 [2] came out at 11.3%.
In the same order, the values of `CCOc1nc2cccc(C(=O)NC3CCCCC3)c2n1Cc1ccc(-c2ccccc2-c2nnn[nH]2)cc1` are 36.8% and 12.1%.
As for `CCOc1nc2cccc(C(=O)Nc3ccc(OC)cc3)c2n1Cc1ccc(-c2ccccc2-c2nnn[nH]2)cc1`, the inhibition in test [1] was determined as 25.8%. Also, the Activity with A549 [2] amounted to 10.5%.
For the molecule `CCOc1nc2cccc(C(=O)Nc3ccc4c(c3)OCO4)c2n1Cc1ccc(-c2ccccc2-c2nnn[nH]2)cc1`, in test [1], the inhibition turned out to be 34.9%. Besides, in the test on A549 [2], the Activity came to 16.7%.
In the case of `CCOc1nc2cccc(C(=O)Nc3ccc(S(N)(=O)=O)cc3)c2n1Cc1ccc(-c2ccccc2-c2nnn[nH]2)cc1`, the inhibition in test [1] came to 60.9%. Besides, the Activity in the test on A549 [2] came to 54.4%.
As for `CCOc1nc2cccc(C(=O)NCCc3c(Cl)cccc3Cl)c2n1Cc1ccc(-c2ccccc2-c2nnn[nH]2)cc1`, the inhibition in test [1] came out at 86.7%. The Activity in the test with A549 [2] is 45.5%.
On to `CCOc1nc2cccc(C(=O)NCCCN(C)C)c2n1Cc1ccc(-c2ccccc2-c2nnn[nH]2)cc1`, for which, in test [1], the inhibition was determined as 29.5%. For the same molecule, the Activity in the test with A549 [2] is 9.8%.
In the case of `CCOc1nc2cccc(C(=O)NCCc3ccc(F)cc3F)c2n1Cc1ccc(-c2ccccc2-c2nnn[nH]2)cc1`, the inhibition in test [1] is 35.8%. For the same molecule, in the test with A549 [2], the Activity was determined as 12.5%.
On to `CCOc1nc2cccc(C(=O)NCCCNC3CCCCC3)c2n1Cc1ccc(-c2ccccc2-c2nnn[nH]2)cc1`, for which the inhibition in test [1] is 29.4%. Further, the Activity in the test with A549 [2] is 11.2%.
With `CCOc1nc2cc(C(=O)OC(C)OC(=O)OC3CCCCC3)ccc2n1Cc1ccc(-c2ccccc2-c2nnn[nH]2)cc1` (centres undefined), the inhibition in test [1] was 44.7%. Moreover, the Activity in the test on A549 [2] came out at 33.3%.
For the molecule `CCOc1nc2ccc(C(=O)OC(C)OC(=O)OC3CCCCC3)cc2n1Cc1ccc(-c2ccccc2-c2nnn[nH]2)cc1` (centres undefined), the inhibition in test [1] stood at 43.2%. For the same molecule, the Activity in the test with A549 [2] stood at 56.9%.
Turning to `CCOc1nc2cccc(C(=O)OC(C)OC(=O)OC3CCCCC3)c2n1Cc1ccc(-c2ccccc2-c2noc(=O)[nH]2)cc1` (centres undefined), in test [1], the inhibition was 34.2%. The Activity in the test on A549 [2] is on record as 14.6%.
For `CCOc1nc2cccc(C(=O)NCCc3cccc(OC)c3)c2n1Cc1ccc(-c2ccccc2-c2nnn[nH]2)cc1`, the inhibition in test [1] stood at 43.6%. The Activity in the test with A549 [2] is on record as 57.7%.
In the case of `CCCNC(=O)c1cccc2nc(OCC)n(Cc3ccc(-c4ccccc4-c4nnn[nH]4)cc3)c12`, in test [1], the inhibition was 32.6%. The Activity with A549 [2] is reported as 12.5%.
With `CCOc1nc2cccc(C(=O)NCCc3ccc([N+](=O)[O-])cc3)c2n1Cc1ccc(-c2ccccc2-c2nnn[nH]2)cc1`, in test [1], the inhibition worked out at 47.5%. For the same molecule, in the test with A549 [2], the Activity was determined as 53.5%.
Consider `CCOc1nc2cccc(C(=O)NCCc3ccc(Cl)cc3)c2n1Cc1ccc(-c2ccccc2-c2nnn[nH]2)cc1`, for which the inhibition in test [1] came out at 47.6%. Besides, the Activity with A549 [2] worked out at 36.2%.
For `CCCC(=O)N(Cc1ccc(-c2ccccc2-c2nnn[nH]2)cc1)c1ccccc1C(=O)OC(C)OC(=O)OC1CCCCC1` (centres undefined) the same measures were 32.6% and 15.2%.
For the molecule `CCOc1nc2cccc(C(=O)NCc3ccc4c(c3)OCO4)c2n1Cc1ccc(-c2ccccc2-c2nnn[nH]2)cc1`, in test [1], the inhibition was 47.9%. For the same molecule, in the test on A549 [2], the Activity is 53.19%.
For `CCOc1nc2cccc(C(=O)NCc3ccc(F)cc3)c2n1Cc1ccc(-c2ccccc2-c2nnn[nH]2)cc1` the same measures were 38.1% and 35.4%.
On to `CCOc1nc2cccc(C(=O)NCCc3ccc4c(c3)OCO4)c2n1Cc1ccc(-c2ccccc2-c2nnn[nH]2)cc1`, for which, in test [1], the inhibition turned out to be 35.7%. Besides, in the test on A549 [2], the Activity was determined as 14.2%.
For `CCOc1nc2cccc(C(=O)OC(C)OC(=O)OC3CCCCC3)c2n1Cc1ccc(-c2ccccc2-c2nnnn2C)cc1` (centres undefined) the same measures were 41.2% and 16.8%.
For `CCOc1nc2cccc(C(=O)Nc3ccccc3)c2n1Cc1ccc(-c2ccccc2-c2nnn[nH]2)cc1` the same measures were 34.6% and 13.1%.
As to `CCOc1nc2cccc(C(=O)NC(c3ccccc3)c3ccccc3)c2n1Cc1ccc(-c2ccccc2-c2nnn[nH]2)cc1`, in test [1], the inhibition was determined as 35.7%. In the test on A549 [2], the Activity amounted to 31.6%.
For `CCOc1nc2cccc(C(=O)NCc3ccco3)c2n1Cc1ccc(-c2ccccc2-c2nnn[nH]2)cc1` the same measures were 37.5% and 18.9%.
On to `CCOC(=O)CNC(=O)c1cccc2nc(OCC)n(Cc3ccc(-c4ccccc4-c4nnn[nH]4)cc3)c12`, for which the inhibition in test [1] worked out at 46.5%. For the same molecule, the Activity in the test on A549 [2] was found to be 32.7%.
With `CCOc1nc2cccc(C(=O)NCCCOC)c2n1Cc1ccc(-c2ccccc2-c2nnn[nH]2)cc1`, in test [1], the inhibition turned out to be 27.9%. Besides, the Activity in the test with A549 [2] is 10.1%.
For `CCOc1nc2cccc(C(=O)NCCCCc3ccccc3)c2n1Cc1ccc(-c2ccccc2-c2nnn[nH]2)cc1` the same measures were 64.6% and under 20%.
Regarding `CCOc1nc2cccc(C(=O)NCCc3ccccc3)c2n1Cc1ccc(-c2ccccc2-c2nnn[nH]2)cc1`, the inhibition in test [1] worked out at 39.4%. The Activity with A549 [2] is 43.8%.
